pKi: −log10 of the molar value.
Legend:
Translocator protein = Translocator protein (Rattus norvegicus, UniProt P16257); test: Displacement of [3H]-PK11195 from TSPO in rat C6 cell lysate after 2 hrs by liquid scintillation counting; type: cell-free
[1] = Lipophilicity, log P of the compound at pH 7.5 by HPLC method; type: physicochemical; details: buffer
[2] = Fraction unbound in human plasma after 4.5 hrs by rapid equilibrium dialysis method; type: ADME, cell-free
Procedure, shortened: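 Equilibrium dialysis of plasma against buffer. After dialysis, the buffer and plasma fractions were extracted and analysed by standard LC-MS to quantify the compound.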

Translocator protein, sequence (P16257 whole entry, looked up): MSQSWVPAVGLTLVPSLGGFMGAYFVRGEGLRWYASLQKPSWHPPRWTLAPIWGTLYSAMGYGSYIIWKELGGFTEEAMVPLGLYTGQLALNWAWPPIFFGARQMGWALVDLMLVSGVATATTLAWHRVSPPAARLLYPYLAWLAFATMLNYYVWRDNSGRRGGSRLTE

| Structure (SMILES) | pKi (Translocator protein) | logP [1] | Fu [2] [%] |
| --- | --- | --- | --- |
| CCc1cc(CC)n2nc(-c3ccc(OC)cc3)c(CC(=O)N3CCCCC3)c2n1 | 7.31 | 2.96 |  |
| CCc1cc(CC)n2nc(-c3ccc(OC)cc3)c(CC(=O)N(CC)C(C)(C)C)c2n1 | 7.23 | 3.32 |  |
| CCc1cc(CC)n2nc(-c3ccc(OC)cc3)c(CC(=O)N(C)c3ccccc3)c2n1 | 8.19 | 3.11 | 1.1 |
| CCc1cc(CC)n2nc(-c3ccc(OC)cc3)c(CC(=O)N(CC)c3ccccc3)c2n1 | 9.55 | 3.27 | 0.6 |
| CCCN(CCC)C(=O)Cc1c(-c2ccc(OC)cc2)nn2c(CC)cc(CC)nc12 | 8.25 | 3.35 | 0.7 |
| CCc1cc(CC)n2nc(-c3ccc(OC)cc3)c(CC(=O)N3CCC3)c2n1 | 7.06 | 2.58 |  |
| CCc1cc(CC)n2nc(-c3ccc(OC)cc3)c(CC(=O)N3CCCC3)c2n1 | 6.90 | 2.72 |  |
| CCc1cc(CC)n2nc(-c3ccc(OC)cc3)c(CC(=O)N(CC(C)C)CC(C)C)c2n1 | 7.88 | 3.77 |  |
| CCc1cc(CC)n2nc(-c3ccc(OC)cc3)c(CC(=O)N(Cc3ccccc3)Cc3ccccc3)c2n1 | 6.40 | 3.73 |  |
| CCCCCCN(CCCCCC)C(=O)Cc1c(-c2ccc(OC)cc2)nn2c(CC)cc(CC)nc12 | 7.73 | 4.78 |  |
| CCc1cc(CC)n2nc(-c3ccc(OC)cc3)c(CC(=O)N(C)C)c2n1 | 7.42 | 2.47 |  |
| CCCCCN(CCCCC)C(=O)Cc1c(-c2ccc(OC)cc2)nn2c(CC)cc(CC)nc12 | 8.66 | 4.29 |  |
| CCCCN(CCCC)C(=O)Cc1c(-c2ccc(OC)cc2)nn2c(CC)cc(CC)nc12 | 8.13 | 3.81 | 0.3 |
| CCc1cc(CC)n2nc(-c3ccc(OC)cc3)c(CC(=O)N(CC)CC)c2n1 |  |  | 1.1 |
| CCc1cc(CC)n2nc(-c3ccc(OC)cc3)c(CC(=O)N(C)C(C)(C)C)c2n1 | 7.02 | 3.13 | 1.3 |
| CCc1cc(CC)n2nc(-c3ccc(OC)cc3)c(CC(=O)N(C(C)C)C(C)C)c2n1 | 7.70 | 3.26 |  |
| CCc1cc(CC)n2nc(-c3ccc(OC)cc3)c(CC(=O)N(C(C)CC)C(C)CC)c2n1 (stereo not drawn) | 7.84 | 3.75 |  |
